Measurements: ChEMBL document CHEMBL3871293, “Discovery of novel DNA methyltransferase 3A inhibitors via structure-based virtual screening and biological assays” (Bioorg Med Chem Lett, 2017)
Calls of active or inactive are those of the source. The rule behind the calls is not given here.

Experiments:
[1] = molecular target: T1, DNA (cytosine-5)-methyltransferase 3A (Homo sapiens, UniProt Q9Y6K1); experiment: (§1) Inhibition of N-terminal His6-tagged DNMT3A (623 to 908 residues) (unknown origin) expressed in Escherichia coli BL21 (DE3) coexpressing DNMT3L (160 to 386 C-terminal residues) (unknown origin) assessed as reduction in oligonucleosome methylation at 100 uM preincubated for 15 mins followed by addition of [3H]-SAM measured after 4 hrs by liquid scintillation counting method
Procedure, shortened: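 DNMT3A/3L complex activity measured by radioactive methylation assay. Single-point screen at 100µM per compound, with sinefungin (a SAM competitor) run as the reference inhibitor.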

Kasumi 1 = experiment: Growth inhibition of human Kasumi-1 cells at 12.5 to 200 uM measured after 48 hrs by AlamarBlue assay; type: functional, cell-based
Procedure, shortened: (§2)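 AML cells were exposed to 12.5, 25, 50, 100 and 200µM for 48 hours before viability read-out: Kasumi-1, MV4-11 and THP-1.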

HeLa = experiment: Growth inhibition of human HeLa cells at 12.5 to 200 uM measured after 4 days by AlamarBlue assay; type: functional, cell-based
THP-1 = experiment: Growth inhibition of human THP1 cells at 12.5 to 200 uM measured after 48 hrs by AlamarBlue assay; type: functional, cell-based; procedure, shortened: as §2
[2] = molecular target: T1, DNA (cytosine-5)-methyltransferase 3A; experiment: as §1, with “methylation” for “methylation at 100 uM”
Procedure, shortened: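 IC50 determined from a dose-response in the same radioactive methylation assay on DNMT3A/3L. Sinefungin served as the SAM-competitive reference inhibitor.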

KG-1 = experiment: Growth inhibition of human KG1 cells at 12.5 to 200 uM measured after 72 hrs by AlamarBlue assay; type: functional, cell-based
Procedure, shortened: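 KG-1 AML cells were treated at 12.5, 25, 50, 100 and 200µM, with viability read after 72 hours of exposure.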

MV4-11 = experiment: Growth inhibition of human MV4-11 cells at 12.5 to 200 uM measured after 48 hrs by AlamarBlue assay; type: functional, cell-based; procedure, shortened: as §2

T1 sequence (Q9Y6K1 whole entry, looked up, the tested form may be a part): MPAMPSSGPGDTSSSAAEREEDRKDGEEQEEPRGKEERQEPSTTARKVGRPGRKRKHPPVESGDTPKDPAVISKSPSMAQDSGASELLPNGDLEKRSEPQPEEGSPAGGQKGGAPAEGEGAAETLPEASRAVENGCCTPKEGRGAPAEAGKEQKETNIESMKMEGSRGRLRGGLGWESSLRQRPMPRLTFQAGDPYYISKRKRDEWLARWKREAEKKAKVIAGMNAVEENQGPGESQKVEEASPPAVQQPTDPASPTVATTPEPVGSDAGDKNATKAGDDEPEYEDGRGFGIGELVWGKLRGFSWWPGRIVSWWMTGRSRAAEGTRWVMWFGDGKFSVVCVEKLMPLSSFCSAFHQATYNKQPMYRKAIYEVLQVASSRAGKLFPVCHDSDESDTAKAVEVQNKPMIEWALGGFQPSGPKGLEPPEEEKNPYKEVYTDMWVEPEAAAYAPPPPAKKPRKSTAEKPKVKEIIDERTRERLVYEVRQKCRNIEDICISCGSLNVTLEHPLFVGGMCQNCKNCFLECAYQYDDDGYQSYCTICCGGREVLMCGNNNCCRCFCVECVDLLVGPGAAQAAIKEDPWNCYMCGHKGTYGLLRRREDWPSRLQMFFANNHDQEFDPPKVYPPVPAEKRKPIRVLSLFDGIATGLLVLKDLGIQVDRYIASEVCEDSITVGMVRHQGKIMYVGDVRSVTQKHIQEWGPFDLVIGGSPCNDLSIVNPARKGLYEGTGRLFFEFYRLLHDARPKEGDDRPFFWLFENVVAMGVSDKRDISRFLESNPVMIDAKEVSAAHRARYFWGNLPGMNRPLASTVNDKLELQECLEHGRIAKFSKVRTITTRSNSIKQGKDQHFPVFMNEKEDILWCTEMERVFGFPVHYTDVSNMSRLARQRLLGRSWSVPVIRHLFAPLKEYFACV

SMILES | inhibition [1] | other results
COc1ccccc1N1C(=O)c2ccc(C(=O)Nc3ccccc3O)cc2C1=O | 1% | –
Cc1ccc(O)c(NC(=O)c2ccc3c(c2)C(=O)N(Cc2cccnc2)C3=O)c1 | 6% | –
Cc1cc(O)ccc1NC(=O)c1ccc2c(c1)C(=O)N(Cc1cccnc1)C2=O | 11% | –
O=C(Nc1ccccc1Cl)c1ccc2c(c1)C(=O)N(Cc1ccco1)C2=O | 13% | –
CCOc1ccc(NC(=O)c2ccc3c(c2)C(=O)N(c2ccccc2)C3=O)cc1 | 19% | –
Cc1cc(Br)ccc1NC(=O)c1ccc2c(c1)C(=O)N(CC(C)C)C2=O | 8% | –
COc1ccc(N2C(=O)c3ccc(C(=O)Nc4ccccc4OC)cc3C2=O)cc1 | 4% | –
COc1ccccc1NC(=O)c1ccc2c(c1)C(=O)N(Cc1ccco1)C2=O | 3% | –
CC(C)(C)N1C(=O)c2ccc(C(=O)Nc3ccc(C(=O)O)cc3)cc2C1=O | 11% | –
O=C(O)c1ccc(NC(=O)c2ccc3c(c2)C(=O)N(Cc2ccco2)C3=O)cc1 | 92% | IC50 [2]: 64 µM

Second part, led by results:

inhibition [1] | SMILES | other results
Active | CC(c1ccccc1)N1C(=O)c2ccc(C(=O)Nc3ccc(Br)cc3C(=O)O)cc2C1=O (configuration not stated) | growth inhibition (GI) (Kasumi 1): Active; growth inhibition (GI) (HeLa): Active; growth inhibition (GI) (THP-1): Active; IC50 [2]: 46.5 µM; growth inhibition (GI) (KG-1): Active; growth inhibition (GI) (MV4-11): Active
56% | CCOc1ccccc1N1C(=O)c2ccc(C(=O)Nc3ccc(Br)cc3C(=O)O)cc2C1=O | –
-8% | COCCN1C(=O)c2ccc(C(=O)Nc3ccc(Br)cc3C(=O)O)cc2C1=O | –
67% | O=C(Nc1ccc(Br)cc1C(=O)O)c1ccc2c(c1)C(=O)N(c1cc(Cl)ccc1C(=O)O)C2=O | growth inhibition (GI) (Kasumi 1): Active; growth inhibition (GI) (HeLa): Active; growth inhibition (GI) (THP-1): Active; IC50 [2]: 41 µM; growth inhibition (GI) (KG-1): Active; growth inhibition (GI) (MV4-11): Active
